Assay results: PubChem BioAssay AID977617 (Broad Institute, 2014)
Values joined by “and” are separate entries in the source; they are usually repeats but may differ in a detail not shown here. Equal values may be shown once. Active and inactive are the calls of the source.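 Rule for the calls: active = cell killing, with a fitted half-maximal concentration at or below twice the top valid dose tested; inconclusive = flat fit with a moderate signal drop, or a poor fit; inactive = effect in the rising direction, plus the rest.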

Tested on: not listed separately
Assay: A549 cell cytotoxicity, dose response, cytotoxicity control, CellTiter-Glo luminescence, dry powder, set 13 (AID 977617)
Conditions: A549 viability, CellTiter-Glo ATP luminescence, 72 h; at 26 µM (top of the series)
Procedure, shortened: (§1)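 Test system – A549 human lung carcinoma cells, cell-based viability · Amount – 1000 cells/well · Read-out – viability via ATP, lower signal means cytotoxic · Dosing – compound concentration series on A549 cells · Incubation – 24 h pre-dosing, 72 h exposure at 37 °C · Medium – DMEM, 10% FBS · Technique – CellTiter-Glo ATP luminescence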
With `C[C@@H](O)C#Cc1ccc2c(c1)O[C@@H](CN(C)Cc1cccnc1)[C@@H](C)CN([C@@H](C)CO)S2(=O)=O` the activity change, negative = cytotoxicity was -0.989% (inactive).
For `C[C@H]1CN([C@@H](C)CO)S(=O)(=O)c2ccc(Br)cc2O[C@H]1CN(C)Cc1ccc(-c2ccccc2)cc1`, the activity change, negative = cytotoxicity was -3.47% (inactive).
In the case of `CO[C@H]1CN(C)C(=O)c2ccc(NC(=O)c3ccc(F)cc3)cc2OC[C@H](C)N(C(=O)c2ccc(F)cc2)C[C@@H]1C`, the activity change, negative = cytotoxicity is reported as 2.69% (inactive).
With `C[C@@H](O)C#Cc1ccc2c(c1)O[C@@H](CN(C)C(=O)c1ccc(-c3ccccc3)cc1)[C@@H](C)CN([C@@H](C)CO)S2(=O)=O` the activity change, negative = cytotoxicity was -7.04% (inactive).
For `CNC[C@@H]1Oc2cc(Br)ccc2S(=O)(=O)N([C@@H](C)CO)C[C@@H]1C`, the activity change, negative = cytotoxicity was -12.1% (inactive).
In the case of `C[C@H](O)C#Cc1ccc2c(c1)O[C@@H](CN(C)Cc1ccc(-c3ccccc3)cc1)[C@@H](C)CN([C@H](C)CO)S2(=O)=O`, the activity change, negative = cytotoxicity is reported as 12.2% (inactive).
For `C[C@@H](O)C#Cc1ccc2c(c1)O[C@@H](CN(C)Cc1ccncc1)[C@@H](C)CN([C@@H](C)CO)S2(=O)=O`, the activity change, negative = cytotoxicity was -7.94% (inactive).
In the case of `COc1ccc(-c2ccc3c(c2)O[C@@H](CN(C)Cc2ccc(-c4ccccc4)cc2)[C@@H](C)CN([C@@H](C)CO)S3(=O)=O)cc1`, the activity change, negative = cytotoxicity is reported as -11.8% (inactive).
In the case of `C[C@@H](O)C#Cc1ccc2c(c1)O[C@@H](CN(C)S(=O)(=O)c1ccc(-c3ccccc3)cc1)[C@@H](C)CN([C@@H](C)CO)S2(=O)=O`, the activity change, negative = cytotoxicity is reported as 0.446% (inactive).

Tested on: A549 viability, CellTiter-Glo ATP luminescence, 72 h
Assay: as above
Conditions: not given
Procedure, shortened: as §1
For `Cc1cccc(-c2ccc(CN(C)C[C@@H]3Oc4cc(C#C[C@@H](C)O)ccc4S(=O)(=O)N([C@@H](C)CO)C[C@@H]3C)cc2)c1`, the AC50 was 15 µM.
Compound `C[C@H](O)C#Cc1ccc2c(c1)O[C@@H](CN(C)Cc1ccc(-c3ccccc3)cc1)[C@@H](C)CN([C@@H](C)CO)S2(=O)=O` has an AC50 of 22.6 µM.
In the case of `COc1ccc(-c2ccc(CN(C)C[C@@H]3Oc4cc(C#C[C@@H](C)O)ccc4S(=O)(=O)N([C@@H](C)CO)C[C@@H]3C)cc2)cc1`, the AC50 is reported as 14.1 µM.
In the case of `Cc1ccc(-c2ccc(CN(C)C[C@@H]3Oc4cc(C#C[C@@H](C)O)ccc4S(=O)(=O)N([C@@H](C)CO)C[C@@H]3C)cc2)cc1`, the AC50 is reported as 15.7 µM.
`C[C@H]1CN([C@@H](C)CO)S(=O)(=O)c2ccc(C#CC(C)(C)O)cc2O[C@H]1CN(C)Cc1ccc(-c2ccccc2)cc1` showed an AC50 of 19.9 µM.
In the case of `C[C@H](O)C#Cc1ccc2c(c1)O[C@H](CN(C)Cc1ccc(-c3ccccc3)cc1)[C@@H](C)CN([C@H](C)CO)S2(=O)=O`, the AC50 is reported as 19.4 µM.
Work on `Cc1ccccc1-c1ccc(CN(C)C[C@@H]2Oc3cc(C#C[C@@H](C)O)ccc3S(=O)(=O)N([C@@H](C)CO)C[C@@H]2C)cc1` yielded an AC50 of 16.7 µM.
`C[C@@H](O)C#Cc1ccc2c(c1)O[C@@H](CN(C)Cc1ccc(-c3ccc(Cl)cc3)cc1)[C@@H](C)CN([C@@H](C)CO)S2(=O)=O` showed an AC50 of 9.62 µM.
For `C[C@@H](O)C#Cc1ccc2c(c1)O[C@@H](CN(C)Cc1ccc(-c3ccccc3)cc1)[C@@H](C)CN([C@@H](C)CO)S2(=O)=O`, the AC50 was 17.7 µM and 19 µM.
In the case of `COc1ccccc1-c1ccc(CN(C)C[C@@H]2Oc3cc(C#C[C@@H](C)O)ccc3S(=O)(=O)N([C@@H](C)CO)C[C@@H]2C)cc1`, the AC50 is reported as 12.9 µM.
With `C[C@@H](O)C#Cc1ccc2c(c1)O[C@@H](CN(C)Cc1ccc(-c3ccccc3Cl)cc1)[C@@H](C)CN([C@@H](C)CO)S2(=O)=O` the AC50 was 14.4 µM.
`C[C@@H](O)C#Cc1ccc2c(c1)O[C@H](CN(C)Cc1ccc(-c3ccccc3)cc1)[C@@H](C)CN([C@@H](C)CO)S2(=O)=O` showed an AC50 of 19.4 µM.
For `C[C@@H](O)C#Cc1ccc2c(c1)O[C@@H](CN(C)Cc1ccc(-c3cccc(Cl)c3)cc1)[C@@H](C)CN([C@@H](C)CO)S2(=O)=O`, the AC50 was 14.1 µM.
`C[C@H](O)C#Cc1ccc2c(c1)O[C@@H](CN(C)Cc1ccc(-c3ccccc3)cc1)[C@H](C)CN([C@@H](C)CO)S2(=O)=O` showed an AC50 of 26.1 µM.
`C[C@H](CO)N1C[C@H](C)[C@@H](CN(C)Cc2ccc(-c3ccccc3)cc2)Oc2cc(C#C[C@@H](C)O)ccc2S1(=O)=O` showed an AC50 of 27.1 µM.
With `C[C@@H]1CN([C@@H](C)CO)S(=O)(=O)c2ccc(C#C[C@@H](C)O)cc2O[C@H]1CN(C)Cc1ccc(-c2ccccc2)cc1` the AC50 was 26.1 µM.
For `C[C@H](O)C#Cc1ccc2c(c1)O[C@@H](CN(C)Cc1ccc(-c3ccccc3)cc1)[C@H](C)CN([C@H](C)CO)S2(=O)=O`, the AC50 was 22.1 µM.
Compound `C[C@H](O)C#Cc1ccc2c(c1)O[C@H](CN(C)Cc1ccc(-c3ccccc3)cc1)[C@@H](C)CN([C@@H](C)CO)S2(=O)=O` has an AC50 of 6 µM.
In the case of `COc1cccc(-c2ccc(CN(C)C[C@@H]3Oc4cc(C#C[C@@H](C)O)ccc4S(=O)(=O)N([C@@H](C)CO)C[C@@H]3C)cc2)c1`, the AC50 is reported as 15.2 µM.
